Measured values reported in ChEMBL document CHEMBL1133453, “Further studies on nociceptin-related peptides: discovery of a new chemical template with antagonist activity on the nociceptin receptor” (J Med Chem, 2000).
The source made the active and inactive calls. The calls are words filed in the database; no cut-off is given here. Numbered stars: 1 amine (or outer) side, 2 acyl side, 3 side chain; on linkers, the order of the positions; unused ones are H or OH. Square brackets hold non-standard residues; d marks the D form. Peptide text beside a SMILES is read from it. X5 = N[C@@H](Cc1ccc(O)cc1)CN(CC(=O)[*:2])[*:1]; X1 = CC(C)C[C@H](N)CN(CC(=O)[*:2])[*:1]; Nphe = O=C(O)CNCc1ccccc1

How the values were obtained:
[1] = species: Mus musculus; assay: Potency (Emax) against electrically evoked contraction (twitch response) in mouse vas deferens; NA means Inactive up to 10 uM; format: functional, organism-based
How it was run: (§1)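 Mouse vas deferens held in Mg2+-free Krebs at 33 °C under 0.3 g resting tension. Field stimulation through platinum electrodes with supramaximal 1-ms pulses at 0.1 Hz, twitches recorded isotonically. After about 2 h equilibration, cumulative concentration-response curves built in 0.5 log steps up to 10 µM. pEC50 taken as the concentration giving half-maximal effect. Mean of at least 3 experiments.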

[2] = species: Mus musculus; assay: Compound was tested for agonistic activity against electrically evoked contraction (twitch response) in mouse vas deferens; NA means Inactive up to 10 uM; format: functional, organism-based; how it was run: as §1
[3] = species: Mus musculus; assay: Compound was tested for the antagonistic activity on mouse vas deferens using NC(1-13)NH2 as agonist; NA means Inactive up to 10 uM; format: functional, organism-based
How it was run: (§2)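 Electrically stimulated mouse vas deferens (Mg2+-free Krebs, 33 °C, 0.1 Hz, 1-ms pulses). Antagonist at 10 µM added 15 min before a cumulative NC(1-13)NH2 concentration-response curve. pKB calculated with the Gaddum-Schild equation, assuming a slope of 1, from the concentration ratio. Mean of at least 3 experiments, with 95% confidence limits.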

[4] = biological target: T1, Nociceptin receptor (Mus musculus, UniProt P35377); assay: Binding affinity towards Orphanin FQ receptor on mouse forebrain membranes was determined using [3H]-NC-NH2 as radioligand; set-up: species or system Membrane
How it was run: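 Forebrain membranes from male Swiss mice (25-30 g), homogenized in 50 mM Tris HCl, 2 mM EDTA, 100 µM PMSF, pH 7.4, then preincubated 30 min at 37 °C. Competition against 0.5 nM [3H]NC-NH2 using 200 µg protein per assay, run in duplicate, 120 min at 25 °C. Bound ligand separated by GF/C filtration. Ki obtained by nonlinear least-squares fitting.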

[5] = species: Mus musculus; assay: Potency (Emax) at 10 uM against electrically evoked contraction (twitch response) in mouse vas deferens; Slight effect (50% inhibition was detected at 10 uM); format: functional, organism-based; how it was run: as §1
[6] = species: Mus musculus; assay: Compound was tested for agonistic activity against electrically evoked contraction (twitch response) in mouse vas deferens; Slight effect (50% inhibition was detected at 10 uM); format: functional, organism-based; details: filed as partial agonist; how it was run: as §1
[7] = species: Mus musculus; assay: Compound was tested for the antagonistic activity on mouse vas deferens using NC(1-13)NH2 as agonist; format: functional; how it was run: as §2
[8] = biological target: T1, Nociceptin receptor; assay: Affinity to nociceptin receptors on mouse forebrain membranes by [3H]NC-NH2 displacement.
How it was run: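 Forebrain membranes from male Swiss mice (25-30 g), homogenized in 50 mM Tris HCl, 2 mM EDTA, 100 µM PMSF, pH 7.4, then preincubated 30 min at 37 °C. Bound ligand separated by GF/C filtration. Ki obtained by nonlinear least-squares fitting.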

[9] = species: Mus musculus; assay: Potency (Emax) against electrically evoked contraction (twitch response) in mouse vas deferens; format: functional; how it was run: as §1
[10] = species: Mus musculus; assay: Compound was tested for agonistic activity against electrically evoked contraction (twitch response) in mouse vas deferens; format: functional, organism-based; how it was run: as §1

T1 sequence (P35377 whole entry): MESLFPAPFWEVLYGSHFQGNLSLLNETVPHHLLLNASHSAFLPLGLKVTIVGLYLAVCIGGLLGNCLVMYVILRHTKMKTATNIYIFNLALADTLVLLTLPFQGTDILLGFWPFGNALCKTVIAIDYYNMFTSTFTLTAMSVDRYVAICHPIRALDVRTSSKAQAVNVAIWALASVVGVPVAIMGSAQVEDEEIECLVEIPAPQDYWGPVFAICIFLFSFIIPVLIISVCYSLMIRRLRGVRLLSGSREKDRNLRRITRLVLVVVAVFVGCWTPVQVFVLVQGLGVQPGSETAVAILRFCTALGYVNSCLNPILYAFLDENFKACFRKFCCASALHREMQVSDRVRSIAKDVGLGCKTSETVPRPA

| Structure (SMILES) | Ki [8] [nM] | Emax [9] [%] | EC50 [10] [nM] | also measured |
| --- | --- | --- | --- | --- |
| C[C@H](NC(=O)CNC(=O)[C@@H](NC(=O)[C@H](Cc1ccccc1)NC(=O)CNC(=O)CNC(=O)CNCc1ccccc1)[C@@H](C)O)C(=O)N[C@@H](CCCN=C(N)N)C(=O)N[C@@H](CCCCN)C(N)=O (H-[Nphe]GGFTGARK-NH2) | – | – | – | Emax [1]: inactive; Log EC50 [2]: inactive; pKB [3]: inactive; Ki [4]: > 10 µM |
| C[C@H](NC(=O)CNC(=O)[C@@H](NC(=O)[C@H](Cc1ccccc1)NC(=O)CNC(=O)CNC[C@@H](N)Cc1ccc(O)cc1)[C@@H](C)O)C(=O)N[C@@H](CCCN=C(N)N)C(=O)N[C@@H](CCCCN)C(=O)N[C@@H](CO)C(=O)N[C@@H](C)C(=O)N[C@@H](CCCN=C(N)N)C(=O)N[C@@H](CCCCN)C(N)=O (H-[X5]GFTGARKSARK-NH2) | 100 | – | – | Emax [5]: Partially active; Log EC50 [6]: Partial agonist; pKB [7]: 5.7 |
| Cc1ccc(C[C@H](N)C(=O)NCC(=O)NCC(=O)N[C@@H](Cc2ccccc2)C(=O)N[C@H](C(=O)NCC(=O)N[C@@H](C)C(=O)N[C@@H](CCCN=C(N)N)C(=O)N[C@@H](CCCCN)C(=O)N[C@@H](CO)C(=O)N[C@@H](C)C(=O)N[C@@H](CCCN=C(N)N)C(=O)N[C@@H](CCCCN)C(N)=O)[C@@H](C)O)cc1 | 200 | -70 | 2510 | – |
| CC(C)C[C@H](N)CNCC(=O)NCC(=O)N[C@@H](Cc1ccccc1)C(=O)N[C@H](C(=O)NCC(=O)N[C@@H](C)C(=O)N[C@@H](CCCN=C(N)N)C(=O)N[C@@H](CCCCN)C(=O)N[C@@H](CO)C(=O)N[C@@H](C)C(=O)N[C@@H](CCCN=C(N)N)C(=O)N[C@@H](CCCCN)C(N)=O)[C@@H](C)O (H-[X1]GFTGARKSARK-NH2) | 15.8 | – | – | Emax [5]: Partially active; Log EC50 [6]: Partial agonist; pKB [7]: 5.4 |
| CC(C)C[C@H](N)C(=O)NCC(=O)NCC(=O)N[C@@H](Cc1ccccc1)C(=O)N[C@H](C(=O)NCC(=O)N[C@@H](C)C(=O)N[C@@H](CCCN=C(N)N)C(=O)N[C@@H](CCCCN)C(=O)N[C@@H](CO)C(=O)N[C@@H](C)C(=O)N[C@@H](CCCN=C(N)N)C(=O)N[C@@H](CCCCN)C(N)=O)[C@@H](C)O (H-LGGFTGARKSARK-NH2) | 2.51 | -80 | 25.1 | – |
| C[C@H](NC(=O)CNC(=O)[C@@H](NC(=O)[C@H](Cc1ccccc1)NC(=O)CNC(=O)CNC(=O)[C@@H](N)CC1CCCCC1)[C@@H](C)O)C(=O)N[C@@H](CCCN=C(N)N)C(=O)N[C@@H](CCCCN)C(=O)N[C@@H](CO)C(=O)N[C@@H](C)C(=O)N[C@@H](CCCN=C(N)N)C(=O)N[C@@H](CCCCN)C(N)=O | 1 | -84 | 12.6 | – |
| C[C@H](NC(=O)CNC(=O)[C@@H](NC(=O)[C@H](Cc1ccccc1)NC(=O)CNC(=O)CNC(=O)[C@@H](N)Cc1ccccc1)[C@@H](C)O)C(=O)N[C@@H](CCCN=C(N)N)C(=O)N[C@@H](CCCCN)C(=O)N[C@@H](CO)C(=O)N[C@@H](C)C(=O)N[C@@H](CCCN=C(N)N)C(N)=O (H-FGGFTGARKSAR-NH2) | 25.1 | -79 | 794 | – |
